These results are taken from ChEMBL document CHEMBL1152785, “Synthesis and biological evaluation of a series of novel inhibitor of Nek2/Hec1 analogues” (J Med Chem, 2009).

In test [1] the test system is HeLa. Briefly: Anticancer activity against human HeLa cells assessed as reduction of Nek2 level at 25 uM after 8 to 11 hrs by Western blot assay. In kind it is functional, cell-based. (A western blot detects proteins with antibodies after separation by electrophoresis.)
Test [2] addresses T1, Kinetochore protein NDC80 homolog (Homo sapiens) (UniProt O14777).
T1 sequence (whole entry): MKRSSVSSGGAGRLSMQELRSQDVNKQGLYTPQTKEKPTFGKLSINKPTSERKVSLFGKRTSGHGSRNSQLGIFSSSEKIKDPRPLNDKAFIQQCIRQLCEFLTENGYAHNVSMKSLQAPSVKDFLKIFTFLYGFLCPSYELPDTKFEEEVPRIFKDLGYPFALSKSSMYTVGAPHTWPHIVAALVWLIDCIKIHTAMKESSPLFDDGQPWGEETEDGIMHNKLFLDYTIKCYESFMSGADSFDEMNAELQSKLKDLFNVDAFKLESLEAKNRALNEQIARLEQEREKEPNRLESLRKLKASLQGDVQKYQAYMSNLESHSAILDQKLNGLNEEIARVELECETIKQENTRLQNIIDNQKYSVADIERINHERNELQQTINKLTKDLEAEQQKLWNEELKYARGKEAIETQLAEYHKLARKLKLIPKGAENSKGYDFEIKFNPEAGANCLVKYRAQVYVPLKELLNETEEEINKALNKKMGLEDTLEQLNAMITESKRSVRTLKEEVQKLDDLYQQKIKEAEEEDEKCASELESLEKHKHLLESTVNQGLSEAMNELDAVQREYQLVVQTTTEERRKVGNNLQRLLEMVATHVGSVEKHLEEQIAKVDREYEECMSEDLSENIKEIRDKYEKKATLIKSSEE
Briefly: Inhibition of Hec1/Nek2 complex in human Hela cells assessed as mitotic abnormality with multipolar spindle configuration at 25 uM after 24 hrs by immuno-fluorescent staining. In kind it is cell-based.

Another test has as its system MDA-MB-468. Put plainly: Cytotoxicity against human MDA-MB-468 cells after 4 days by XTT assay. It counts as functional, cell-based. The settings on record: MDA-MB-468, 96 h. Summed up:
(§1)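 XTT assay with four-day drug treatment. Cells were plated one day before dosing and drug was added on day 2. XTT was read on day 5 after drug addition by absorbance at 595 nm. Absorbance was converted to percent survival against mock-treated cells to give dose-dependent cytotoxicity. Triplicate sets. HeLa, MDA-MB231 and MDA-MB468 were maintained in DMEM with 10% FBS.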
On the technique in general: Tetrazolium assays rely on reduction of a dye to a coloured formazan, in cell work by metabolically active cells.

In the next test the test system is K562. Briefly: Cytotoxicity against human K562 cells after 4 days by XTT assay. In kind it is functional, cell-based. As to conditions: K562, 96 h.
Test [3] has as its system HeLa. Briefly: Cytotoxicity against human HeLa cells after 4 days by XTT assay. The settings on record: 96 h. It counts as functional, cell-based. Summed up: as §1
Test [4] has as its system HeLa. Put plainly: Anticancer activity against human HeLa cells assessed as reduction of Nek2 level at 25 uM by Western blot assay. In kind it is functional, cell-based.
The next test deals with MDA-MB-231. Put plainly: Cytotoxicity against human MDA-MB-231 cells after 4 days XTT assay. The settings on record: MDA-MB-231, 96 h. It counts as functional, cell-based. Summed up:
as §1

The test system of test [5] is HeLa. Put plainly: Induction of apoptosis in human HeLa cells assessed as morphological changes with membrane bubbling at 2.5 uM. It counts as functional, cell-based. The method in brief:
(§2)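 HeLa cells were treated with compound at 2.5 μM, with buffer as mock control. Phase contrast images were taken at various time points to assess dying-cell morphology such as membrane bubbling. Cell cycle profiling was done by FACS at 72 h.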

The target of test [6] is T1, Kinetochore protein NDC80 homolog (Homo sapiens). Briefly: Inhibition of Hec1/Nek2 complex in human Hela cells assessed as mitotic abnormality with multipolar spindle configuration at 3.75 uM after 24 hrs by immuno-fluorescent staining.
The test system of test [7] is HeLa. Briefly: Anticancer activity against human HeLa cells assessed as reduction of Nek2 level at 6.25 uM by Western blot assay. It counts as functional, cell-based. Summed up: (§3)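 HeLa cells in DMEM with 10% FBS were treated with compound at 6.25 μM and harvested at various time points. Extracts were run on SDS-PAGE and Western blotted for Nek2 and Hec1, with p84 (nuclear matrix protein) as loading control. Nek2 level was followed over time after treatment.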

Test [8] has as its system HeLa. Put plainly: Cell cycle arrest in human HeLa cells assessed as accumulation at subG1 phase at 2.5 uM after 72 hrs by FACS analysis. In kind it is functional. Summed up: as §2
A general note: Flow cytometry measures light scatter and fluorescence of single cells or particles in a stream.

Test [9] relates to HeLa. Put plainly: Anticancer activity against human HeLa cells assessed as reduction of Nek2 level at 6.25 uM after 8 to 11 hrs by Western blot assay. It counts as functional. Also on record: scale not given: the % may be the effect or the level left. Summed up: as §3
Test [10] concerns the target T1, Kinetochore protein NDC80 homolog (Homo sapiens). Put plainly: Inhibition of Hec1/Nek2 complex in human Hela cells assessed as mitotic abnormality with multipolar spindle configuration at 3.75 uM after 24 hrs by immuno-fluorescent staining. In kind it is cell-based. Summed up:
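HeLa cells were treated with compound at 3.75 μM or buffer mock for 24 h. Cells were immunostained for α-tubulin and γ-tubulin with DAPI for DNA. Mitotic cells were examined for spindle pole number, i.e. multipolar spindles.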

Test [11] concerns the target T2, Serine/threonine-protein kinase Nek2 (Homo sapiens) (UniProt P51955).
T2 sequence (whole entry): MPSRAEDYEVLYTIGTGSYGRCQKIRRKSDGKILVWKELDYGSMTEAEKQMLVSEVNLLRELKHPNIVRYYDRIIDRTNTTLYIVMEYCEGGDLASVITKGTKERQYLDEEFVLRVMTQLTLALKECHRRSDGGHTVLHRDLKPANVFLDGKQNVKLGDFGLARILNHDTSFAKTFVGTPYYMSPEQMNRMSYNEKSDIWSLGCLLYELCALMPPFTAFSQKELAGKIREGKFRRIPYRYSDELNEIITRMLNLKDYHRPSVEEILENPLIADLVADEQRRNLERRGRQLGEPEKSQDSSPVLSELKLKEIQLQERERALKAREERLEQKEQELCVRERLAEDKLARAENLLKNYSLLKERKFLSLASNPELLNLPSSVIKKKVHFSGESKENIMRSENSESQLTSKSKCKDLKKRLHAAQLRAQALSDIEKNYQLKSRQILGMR
Put plainly: Binding affinity to NeK2 in human HeLa cell extract by affinity pulldown assay. It counts as cell-free. The method in brief: (§4)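 Compounds were conjugated to affi-gel matrix. HeLa cell extract was incubated with control or compound-conjugated matrices and the precipitates were washed thoroughly. Bound proteins were resolved by SDS-PAGE and Western blotted for Hec1 and Nek2. Whole cell extract served as input, in duplicates.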

The subject of test [12] is HeLa. Put plainly: Anticancer activity against human HeLa cells expressing H2B-GFP assessed as increase in rate of chromosome misalignment at 2.5 uM after 24 hrs. In kind it is functional, cell-based. The method in brief:
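HeLa cells expressing the chromosome marker H2B-GFP were treated with compound at 2.5 μM. The incidence of metaphase chromosome alignment was scored. Triplicate sets were measured to give averages and deviations.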

In test [13] the target is T1, Kinetochore protein NDC80 homolog (Homo sapiens). Put plainly: Binding affinity to Hec1 in human HeLa cell extract by affinity pulldown assay. In kind it is cell-free. The method in brief: as §4

Calls of active or inactive are those of the source. No cut-off for these calls is given here.

The IC50 is the point on the concentration scale where inhibition reaches its midpoint. As to `Cc1ccc(-c2csc(NC(=O)c3ccccc3)n2)c(C)c1`, the result (with HeLa [1]; in [2]; with HeLa [4]) was Active. In addition, the IC50 was determined as 10.5 µM in the test on MDA-MB-468, 11.7 µM in the test on K562, 8.8 µM in the test with HeLa [3] and 8.6 µM with MDA-MB-231.
As for `Cc1cc(C)c(-c2csc(NC(=O)N3CCOCC3)n2)c(C)c1`, the IC50 with MDA-MB-468 was found to be 4.2 µM; in the test with K562, 3.8 µM; in the test on HeLa [3], 2.5 µM; with MDA-MB-231, 1.6 µM. The result (in the test with HeLa [5]; in test [6]; with HeLa [7]; in test [10]; in the test with HeLa [12]) was Active. The Activity with HeLa [8] is given as 20.1%; in the test on HeLa [9], 50%. For the same compound, the outcome in test [11] was inactive.
For `Cc1cc(C)c(-c2csc(NC(=O)c3ccccc3)n2)c(C)c1`, the IC50 with MDA-MB-468 worked out at 2.1 µM; in the test with K562, 2.5 µM; in the test on HeLa [3] it was 2.4 µM; in the test with MDA-MB-231, 1.7 µM. Also, the outcome (with HeLa [5]; in test [6]; in the test with HeLa [7]; in [13]; in test [10]; in the test on HeLa [12]) was Active. In addition, the results for the Activity with HeLa [8] and in the test with HeLa [9] were 19.9% and 50%, respectively. Moreover, the outcome in test [11] was inactive.
